Results: ChEMBL document CHEMBL1122659, “Synthesis of some phosphonates with antiherpetic activity” (1984)
In brackets after ≈: the same amount, converted by molar mass. Activity calls are given as the source filed them. No cut-off for these calls is given here.

What was measured:
[1] = species: Oryctolagus cuniculus; experiment: In vitro ability to inhibit the herpes HSV-2 virus; Inactive; format: functional, organism-based; conditions: herpes simplex virus
[2] = species: Cavia porcellus; experiment: Effect on the growth of Herpes simplex Type 1 on the skin of Guinea pigs infected intradermally on day 4 at 5 % concentration; format: functional
Method in brief: (§1)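 Guinea pigs (Hartley, 350–400 g) were infected intradermally on an epilated flank with undiluted HSV-1 AA strain and treated with topical cream. Supernatants of lesion skin scrapings were diluted 10⁻¹ to 10⁻⁸ and titered by plaque assay on BSC-1 monolayers in triplicate: 1 h adsorption at 37 °C, agarose overlay, 4 days at 37 °C, formalin fixation, crystal violet staining, plaques counted.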

[3] = species: Cavia porcellus; experiment: Effect on the growth of Herpes simplex Type 1 on the skin of Guinea pigs infected intradermally on day 3 at 5 % concentration; format: functional; method in brief: as §1
[4] = species: Cavia porcellus; experiment: Effect on the growth of Herpes simplex Type 1 on the skin of Guinea pigs infected intradermally on day 2 at 5 % concentration; format: functional; method in brief: as §1
[5] = species: Cavia porcellus; experiment: Effect on the growth of Herpes simplex Type 1 on the skin of Guinea pigs infected intradermally on day 1 at 5% concentration; format: functional
Method in brief: (§2)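 Guinea pigs were infected intradermally with HSV-1 on an epilated flank and treated topically with cream. Virus in skin-scraping supernatants was titered by plaque assay on BSC-1 monolayers. Dilutions of 10⁻¹ to 10⁻⁸ in Eagle's medium with 2% FCS were plated in triplicate and adsorbed 1 h at 37 °C. An agarose overlay followed, with 4 days' incubation, formalin fixation, crystal violet staining and plaque counting.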

[6] = species: Cavia porcellus; experiment: Effect on the development of Herpetic vesicles in Guinea pigs infected intradermally with Herpes virus Hominis, Type 1,AA strain on day 2 at 5 % concentration; format: functional
Method in brief: (§3)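 Albino Hartley guinea pigs (350–400 g) were infected intradermally with 0.05 mL undiluted HSV-1 AA strain, delivered by vaccination gun into a 12 mm marked area on an epilated flank. Topical cream treatment followed. Vesicle development was scored daily.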

[7] = species: Cavia porcellus; experiment: Effect on the development of Herpetic vesicles in Guinea pigs infected intradermally with Herpes virus Hominis, Type 1,AA strain on day 4 at 5 % concentration; format: functional; method in brief: as §3
[8] = species: Cavia porcellus; experiment: Effect on the development of Herpetic vesicles in Guinea pigs infected intradermally with Herpes virus Hominis, Type 1,AA strain on day 1 at 5% concentration; format: functional
Method in brief: (§4)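 Hartley albino guinea pigs (350–400 g) were infected with undiluted HSV-1 AA strain, 0.05 mL placed in a 12-mm circle on an epilated flank and given intradermally by vaccination gun. Test article was a topical cream, with treatment starting 24 h postinfection. Mean vesicle score was recorded on days 1–5 against placebo and nonmedicated groups.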

[9] = species: Cavia porcellus; experiment: Effect on the development of Herpetic vesicles in Guinea pigs infected intradermally with Herpes virus Hominis, Type 1,AA strain on day 2 at 8 % concentration; format: functional; method in brief: as §4
[10] = species: Cavia porcellus; experiment: Effect on the development of Herpetic vesicles in Guinea pigs infected intradermally with Herpes virus Hominis, Type 1,AA strain on day 3 at 8 % concentration; format: functional; method in brief: as §4
[11] = species: Cavia porcellus; experiment: Effect on the development of Herpetic vesicles in Guinea pigs infected intradermally with Herpes virus Hominis, Type 1,AA strain on day 4 at 8 % concentration; format: functional; method in brief: as §4
[12] = species: Cavia porcellus; experiment: Effect on the growth of Herpes simplex Type 1 on the skin of Guinea pigs infected intradermally on day 3 at 8 % concentration; format: functional; method in brief: as §2
[13] = species: Cavia porcellus; experiment: Effect on the growth of Herpes simplex Type 1 on the skin of Guinea pigs infected intradermally on day 4 at 8 % concentration; format: functional; method in brief: as §2
[14] = species: Cavia porcellus; experiment: Effect on the development of Herpetic vesicles in Guinea pigs infected intradermally with Herpes virus Hominis, Type 1,AA strain on day 1 at 8 % concentration; format: functional; method in brief: as §4
[15] = species: Cavia porcellus; experiment: Effect on the growth of Herpes simplex Type 1 on the skin of Guinea pigs infected intradermally on day 1 at 8 % concentration; format: functional; method in brief: as §2
[16] = species: Cavia porcellus; experiment: Effect on the growth of Herpes simplex Type 1 on the skin of Guinea pigs infected intradermally on day 2 at 8 % concentration; format: functional; method in brief: as §2
[17] = species: Cavia porcellus; experiment: Effect of compound in a vanishing cream base on the development of Herpetic vesicles in Guinea pigs infected intradermally with Herpesvirus Hominis, Type 1, AA strain and the virus titer was determined at 5% conc. on day 2; format: functional
[18] = species: Cavia porcellus; experiment: Effect of compound in a vanishing cream base on the development of Herpetic vesicles in Guinea pigs infected intradermally with Herpesvirus Hominis, Type 1, AA strain and the virus titer was determined at 10% conc. on day 1; format: functional
[19] = species: Cavia porcellus; experiment: Effect of compound in a vanishing cream on the development of Herpetic vesicles in Guinea pigs infected intradermally with Herpes virus Hominis, Type 1,AA strain on day 5 at 10 % concentration; format: functional
Method in brief: (§5)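 Albino Hartley guinea pigs (350–400 g) were infected intradermally with 0.05 mL undiluted HSV-1 AA strain, delivered by vaccination gun into a 12 mm circle on an epilated flank. Test agent was applied as a topical cream starting 24 h postinfection. Lesions were scored daily for mean vesicle score over days 1–5.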

[20] = species: Mus musculus; experiment: Percent survival rate of mice infected intravaginally with herpes simplex virus type 2 at daily dosage of 2.5%(treatment initiated 4-h postinfection and continued for 7 days); format: functional
Method in brief: (§6)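 Mice infected intravaginally with HSV-2. Test agent suspended in gum tragacanth and applied intravaginally. Survival recorded.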

[21] = species: Mus musculus; experiment: Average survival rate of mice infected intravaginally with herpes simplex virus type 2 at daily dosage of 5%(treatment initiated 4-h postinfection and continued for 7 days); format: functional; method in brief: as §6
[22] = species: Cavia porcellus; experiment: Effect on the development of Herpetic vesicles in Guinea pigs infected intradermally with Herpes virus Hominis, Type 1,AA strain on day 3 at 5 % concentration; format: functional; method in brief: as §3
[23] = species: Cavia porcellus; experiment: Effect on the growth of Herpes simplex Type 1 on the skin of Guinea pigs infected intradermally on day 1 at 5 % concentration; format: functional; method in brief: as §1
[24] = species: Cavia porcellus; experiment: Effect of compound in a vanishing cream base on the development of Herpetic vesicles in Guinea pigs infected intradermally with Herpesvirus Hominis, Type 1, AA strain and the virus titer was determined at 5% conc. on day 1; format: functional
[25] = species: Cavia porcellus; experiment: Effect of compound in a vanishing cream on the development of Herpetic vesicles in Guinea pigs infected intradermally with Herpes virus Hominis, Type 1,AA strain on day 2 at 5 % concentration; format: functional; method in brief: as §5
[26] = In vitro ability to inhibit the herpes HSV-2 virus; format: functional, herpes simplex virus; conditions: Oryctolagus cuniculus
[27] = species: Cavia porcellus; experiment: Effect of compound in a vanishing cream on the development of Herpetic vesicles in Guinea pigs infected intradermally with Herpes virus Hominis, Type 1,AA strain on day 2 at 10 % concentration; format: functional; method in brief: as §5
[28] = species: Cavia porcellus; experiment: Effect of compound in a vanishing cream base on the development of Herpetic vesicles in Guinea pigs infected intradermally with Herpesvirus Hominis, Type 1, AA strain and the virus titer was determined at 10% conc. on day 3; format: functional
[29] = species: Cavia porcellus; experiment: Effect of compound in a vanishing cream on the development of Herpetic vesicles in Guinea pigs infected intradermally with Herpes virus Hominis, Type 1,AA strain on day 4 at 10 % concentration; format: functional; method in brief: as §5
[30] = species: Cavia porcellus; experiment: Effect of compound in a vanishing cream base on the development of Herpetic vesicles in Guinea pigs infected intradermally with Herpesvirus Hominis, Type 1, AA strain and the virus titer was determined at 10% conc. on day 5; format: functional
[31] = species: Cavia porcellus; experiment: Effect of compound in a vanishing cream on the development of Herpetic vesicles in Guinea pigs infected intradermally with Herpes virus Hominis, Type 1,AA strain on day 3 at 5 % concentration; format: functional; method in brief: as §5
[32] = species: Cavia porcellus; experiment: Effect of compound in a vanishing cream on the development of Herpetic vesicles in Guinea pigs infected intradermally with Herpes virus Hominis, Type 1,AA strain on day 4 at 5 % concentration; format: functional; method in brief: as §5
[33] = species: Mus musculus; experiment: Percent survival rate of mice infected intravaginally with herpes simplex virus type 2 at daily dosage of 5%(treatment initiated 4-h postinfection and continued for 7 days); format: functional; method in brief: as §6
[34] = species: Cavia porcellus; experiment: Effect of compound in a vanishing cream on the development of Herpetic vesicles in Guinea pigs infected intradermally with Herpes virus Hominis, Type 1,AA strain on day 3 at 10 % concentration; format: functional; method in brief: as §5
[35] = species: Cavia porcellus; experiment: Effect of compound in a vanishing cream on the development of Herpetic vesicles in Guinea pigs infected intradermally with Herpes virus Hominis, Type 1,AA strain on day 1 at 10 % concentration; format: functional; method in brief: as §5
[36] = species: Cavia porcellus; experiment: Effect on the development of Herpetic vesicles in Guinea pigs infected intradermally with Herpes virus Hominis, Type 1,AA strain on day 1 at 5 % concentration; format: functional; method in brief: as §3
[37] = species: Cavia porcellus; experiment: Effect of compound in a vanishing cream base on the development of Herpetic vesicles in Guinea pigs infected intradermally with Herpesvirus Hominis, Type 1, AA strain and the virus titer was determined at 10% conc. on day 2; format: functional
[38] = species: Mus musculus; experiment: Percent survival rate of mice infected intravaginally with herpes simplex virus type 2 at daily dosage of 10%(treatment initiated 4-h postinfection and continued for 7 days); format: functional; method in brief: as §6
[39] = species: Mus musculus; experiment: Average survival rate of mice infected intravaginally with herpes simplex virus type 2 at daily dosage of 10%(treatment initiated 4-h postinfection and continued for 7 days); format: functional; method in brief: as §6
[40] = species: Cavia porcellus; experiment: Effect of compound in a vanishing cream on the development of Herpetic vesicles in Guinea pigs infected intradermally with Herpes virus Hominis, Type 1,AA strain on day 1 at 5 % concentration; format: functional; method in brief: as §5
[41] = species: Cavia porcellus; experiment: Effect of compound in a vanishing cream base on the development of Herpetic vesicles in Guinea pigs infected intradermally with Herpesvirus Hominis, Type 1, AA strain and the virus titer was determined at 5% conc. on day 4; format: functional
[42] = species: Cavia porcellus; experiment: Effect of compound in a vanishing cream on the development of Herpetic vesicles in Guinea pigs infected intradermally with Herpes virus Hominis, Type 1,AA strain on day 5 at 5% concentration; format: functional; method in brief: as §5

CCOP(=O)(CCCOc1ccc(OC)cc1Cl)OCC
MIC [1]: inactive

CCOP(=O)(CCOc1ccc(O)cc1)OCC
MIC [1]: inactive

CCOP(=O)(CCOc1ccc(OC(C)=O)cc1)OCC
MIC [1]: inactive

COc1ccc(OCCCCCCP(=O)(O)O)c(Cl)c1
MIC [1]: inactive

Nc1nc2c(ncn2COCCO)c(=O)[nH]1 [ACYCLOVIR]
Log geometric mean [2]: 2.13 pfu mg-1 | Log geometric mean [3]: 3.31 pfu mg-1 | Log geometric mean [4]: 4.09 pfu mg-1 | Log geometric mean [5]: 4.3 pfu mg-1 | Mean vesicle score [6]: 0.83 | Mean vesicle score [7]: 1 | Mean vesicle score [8]: 0.58

CCC(=O)C(CCCCCCOc1ccc(OC)cc1Cl)C(=O)CC [ARILDONE]
Mean vesicle score [9]: 0.83 | Mean vesicle score [10]: 0.92 | Mean vesicle score [11]: 0.83 | Log geometric mean [12]: 2.92 ppfu mg-1 | Log geometric mean [13]: 2.62 pfu mg-1 | Mean vesicle score [14]: 0.33 | Log geometric mean [15]: 4.13 pfu mg-1 | Log geometric mean [16]: 4.07 pfu mg-1

CCOP(=O)(CCCCCCOc1ccc(OC)cc1Cl)OCC [FOSARILATE]
Log TCID50/mg [17]: <1.41 | Log geometric mean [2]: 0.76 pfu mg-1 | Log TCID50/mg [18]: 3.18 | Mean vesicle score [19]: 1.1 | Log geometric mean [3]: 0.79 pfu mg-1 | Survival [20]: 30% | Average survival [21]: >10.5 days | Mean vesicle score [22]: 0.5 | Log geometric mean [23]: 4.23 pfu mg-1 | Log TCID50/mg [24]: 3.94 | Mean vesicle score [25]: 1.17 | MIC [26]: 3 µg/mL (≈ 7.92 µM) | Mean vesicle score [27]: 0.83 | Log TCID50/mg [28]: <1.6 | Log geometric mean [4]: 0.96 pfu mg-1 | Mean vesicle score [29]: 0.92 | Log TCID50/mg [30]: <1.25 | Mean vesicle score [31]: 0.75 | Mean vesicle score [32]: 1 | Mean vesicle score [6]: 0.75 | Survival [33]: 50% | Mean vesicle score [34]: 0.91 | Mean vesicle score [35]: 0.67 | Mean vesicle score [36]: 0.5 | Log TCID50/mg [37]: <1.34 | Survival [38]: 60% | Average survival [39]: >11.3 days | Mean vesicle score [40]: 0.75 | Log TCID50/mg [41]: <1.25 | Mean vesicle score [42]: 0.67
